Results published in ChEMBL document CHEMBL3745692, “Novel iodoacetamido benzoheterocyclic derivatives with potent antileukemic activity are inhibitors of STAT5 phosphorylation” (Eur J Med Chem, 2016).

Key:
[1] = target: T1, Signal transducer and activator of transcription 5A (Homo sapiens) (UniProt P42229); test: Inhibition of STAT5 phosphorylation in human K562 cells at 3 uM after 24 hrs by flow cytometry (reference value: 315.56); type: cell-based
T1 sequence (whole entry): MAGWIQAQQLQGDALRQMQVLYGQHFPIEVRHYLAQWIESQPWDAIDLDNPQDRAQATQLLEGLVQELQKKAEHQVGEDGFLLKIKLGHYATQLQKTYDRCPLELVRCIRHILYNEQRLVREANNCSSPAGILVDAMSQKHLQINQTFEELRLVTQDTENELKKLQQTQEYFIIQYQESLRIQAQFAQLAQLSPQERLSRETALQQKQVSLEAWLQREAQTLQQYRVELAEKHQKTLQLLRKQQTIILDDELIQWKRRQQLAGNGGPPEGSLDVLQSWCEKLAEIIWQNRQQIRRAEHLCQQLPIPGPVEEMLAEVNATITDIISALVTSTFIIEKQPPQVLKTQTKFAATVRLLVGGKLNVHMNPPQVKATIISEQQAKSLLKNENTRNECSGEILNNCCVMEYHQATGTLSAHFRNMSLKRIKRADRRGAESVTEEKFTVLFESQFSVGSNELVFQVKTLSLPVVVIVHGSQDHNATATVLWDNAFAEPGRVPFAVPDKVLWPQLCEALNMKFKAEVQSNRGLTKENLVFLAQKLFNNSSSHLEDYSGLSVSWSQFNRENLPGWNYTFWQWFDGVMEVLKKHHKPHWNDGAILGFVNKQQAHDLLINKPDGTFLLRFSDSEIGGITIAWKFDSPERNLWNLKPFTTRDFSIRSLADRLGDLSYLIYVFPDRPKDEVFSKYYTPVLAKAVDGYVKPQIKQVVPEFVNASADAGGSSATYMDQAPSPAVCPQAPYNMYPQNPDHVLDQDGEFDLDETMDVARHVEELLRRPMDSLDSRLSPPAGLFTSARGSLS
In short: (§1)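 After 24 h exposure, about 1×10^6 K562 cells were PBS-washed and fixed/permeabilised for 20 min at 4 °C. They were then stained for 30 min at 4 °C with PE-conjugated anti-pSTAT5 monoclonal antibody, with an isotype antibody as control. Median fluorescence was read by flow cytometry and compared with untreated cells stained for pSTAT5.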

Tubulin = Tubulin (Bos taurus, UniProt Q6B856+Q862L2+Q862F3); test: Inhibition of bovine brain tubulin polymerization by spectrophotometry
In short: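 Bovine brain tubulin (10 µM) was pre-incubated with varying compound concentrations in glutamate buffer at 30 °C, then cooled to 0 °C. GTP was added ([…] final) and the mixture warmed to 30 °C. Assembly was followed by turbidity at 350 nm.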

K562 [2] = test: Antiproliferative activity against human K562 cells after 48 hrs by trypan blue dye exclusion assay; type: functional, cell-based; conditions: K562, 48 h
K562 [3] = test: Induction of apoptosis in human K562 cells after 48 hrs by annexinV and propidium iodide staining based flow cytometry; type: functional, cell-based; conditions: K562, 48 h
In short: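 After 48 h drug exposure, 1×10^6 cells were washed in PBS and spun at 200×g for 5 min. They were stained with FITC-annexin V plus propidium iodide for 15 min at 20 °C and annexin V-positive cells counted by flow cytometry. Apoptosis was also scored morphologically with acridine orange/ethidium bromide, counting at least 300 cells. AC50 is the concentration inducing apoptosis in 50% of cells; mean ± SE from two to three experiments.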

K562 [4] = test: Cell cycle arrest in human K562 cells assessed as accumulation at G1 phase at 3 uM for 24 hrs by propidium iodide staining based flow cytometry (reference value: 39.27%); type: functional
In short: (§2)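 K562 cells in RPMI 1640 with 10% FCS, penicillin/streptomycin and L-glutamine, 5% CO2, 37 °C; exposed 24 h. Cells washed in ice-cold PBS, resuspended at 1×10^6/mL in hypotonic solution of propidium iodide 50 µg/mL in 0.1% sodium citrate plus 0.03% nonidet P-40 for 30 min. DNA content read as single-parameter flow cytometry histograms; phase distribution modelled.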

K562 [5] = test: Cell cycle arrest in human K562 cells assessed as accumulation at S-phase at 3 uM for 24 hrs by propidium iodide staining based flow cytometry (reference value: 47.84%); type: functional; in short: as §2
K562 [6] = test: Cell cycle arrest in human K562 cells assessed as accumulation at G2M-phase at 3 uM for 24 hrs by propidium iodide staining based flow cytometry (reference value: 12.89%); type: functional; in short: as §2
[7] = target: T1, Signal transducer and activator of transcription 5A (Homo sapiens); test: Inhibition of STAT5 phosphorylation in human K562 cells at 2 uM after 24 hrs by flow cytometry (reference value: 315.56); type: cell-based; in short: as §1
K562 [8] = test: Cell cycle arrest in human K562 cells assessed as accumulation at G1 phase at 2 uM for 24 hrs by propidium iodide staining based flow cytometry (reference value: 39.27%); type: functional
In short: (§3)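 K562 cells were exposed to compound for 24 h. They were then washed in ice-cold PBS and resuspended at 1×10^6/mL in a hypotonic solution of propidium iodide 50 µg/mL in 0.1% sodium citrate with 0.03% NP-40. After 30 min, DNA content was read by flow cytometry as single-parameter histograms and cell cycle phase distribution (%) was modelled.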

K562 [9] = test: Cell cycle arrest in human K562 cells assessed as accumulation at S-phase at 2 uM for 24 hrs by propidium iodide staining based flow cytometry (reference value: 47.84%); type: functional; in short: as §3
K562 [10] = test: Cell cycle arrest in human K562 cells assessed as accumulation at G2M-phase at 2 uM for 24 hrs by propidium iodide staining based flow cytometry (reference value: 12.89%); type: functional; in short: as §3
Bos taurus = species: Bos taurus; test: Inhibition of [3H]colchicine binding to bovine tubulin at 5 uM by DEAE-cellulose filter method
In short: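 Reaction mixtures contained 1 µM tubulin, 5 µM [3H]colchicine and 5 µM test compound. Result is given as % inhibition of colchicine binding ± SD.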

[11] = target: T1, Signal transducer and activator of transcription 5A (Homo sapiens); test: Inhibition of STAT5 phosphorylation in human K562 cells at 2 uM after 24 hrs by flow cytometry relative to control; type: cell-based
In short: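 K562 cells were exposed for 24 h. About 1×10^6 cells were fixed and permeabilized for 20 min at 4 °C, then stained for 30 min at 4 °C with PE-conjugated anti-pSTAT5 monoclonal antibody; an isotype IgG1 antibody served as the background control. Median fluorescence was read by flow cytometry and compared with untreated cells stained for pSTAT5.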

K562 [12] = test: Cell cycle arrest in human K562 cells assessed as accumulation at G2M-phase at 1 uM for 24 hrs by propidium iodide staining based flow cytometry (reference value: 12.89%); type: functional; in short: as §3
[13] = target: T1, Signal transducer and activator of transcription 5A (Homo sapiens); test: Inhibition of STAT5 phosphorylation in human K562 cells at 1 uM after 24 hrs by flow cytometry (reference value: 315.56); type: cell-based; in short: as §1
K562 [14] = test: Cell cycle arrest in human K562 cells assessed as accumulation at G1 phase at 1 uM for 24 hrs by propidium iodide staining based flow cytometry (reference value: 39.27%); type: functional; in short: as §3
K562 [15] = test: Cell cycle arrest in human K562 cells assessed as accumulation at S-phase at 1 uM for 24 hrs by propidium iodide staining based flow cytometry (reference value: 47.84%); type: functional; in short: as §3

Row | Structure (SMILES) | IC50 (K562 [2]) | AC50 (K562 [3]) | Flu intensity [7] | Activity (K562 [8]) | Activity (K562 [9]) | Activity (K562 [10]) | also measured
1 | COc1cc(C(=O)c2oc3ccccc3c2NC(=O)CI)cc(OC)c1OC | 0.9 µM | 6.5 µM | – | – | – | – | Flu intensity [1]: 98.3; IC50 (Tubulin): > 20 µM; Activity (K562 [4]): 75.37%; Activity (K562 [5]): 20.98%; Activity (K562 [6]): 3.65%
2 | COc1cc(C(=O)c2cc3cc(NC(=O)CI)ccc3s2)cc(OC)c1OC | 0.8 µM | 4.2 µM | 279 | 32.96% | 54.92% | 12.12% | –
3 | COc1ccc2c(NC(=O)CI)c(C(=O)c3cc(OC)c(OC)c(OC)c3)oc2c1 | 0.12 µM | 0.45 µM | – | – | – | – | IC50 (Tubulin): 1.8 µM; inhibition (Bos taurus): 54%
4 | COc1cc(C(=O)c2cc3c(NC(=O)CI)cccc3o2)cc(OC)c1OC | 0.8 µM | 4.5 µM | 272 | 33.67% | 53.09% | 16.24% | –
5 | COc1cc(C(=O)c2sc3ccccc3c2NC(=O)CI)cc(OC)c1OC | 18 µM | 28 µM | – | – | – | – | –
6 | COc1cc2oc(C(=O)c3cc(OC)c(OC)c(OC)c3)cc2cc1NC(=O)CI | 0.4 µM | 2 µM | 225 | 43.33% | 52.26% | 4.41% | inhibition [11]: 29%
7 | COc1cc(C(=O)c2oc3c(OC)cccc3c2NC(=O)CI)cc(OC)c1OC | 14 µM | 24 µM | – | – | – | – | –
8 | COc1cc(C(=O)c2oc3ccc(NC(=O)CI)cc3c2C)cc(OC)c1OC | 18 µM | 26.8 µM | – | – | – | – | –
9 | COc1cc(C(=O)c2cc3cccc(NC(=O)CI)c3o2)cc(OC)c1OC | > 50 µM | > 50 µM | – | – | – | – | –
10 | COc1ccc(C(=O)c2oc3ccccc3c2NC(=O)CI)cc1OC | 22 µM | 48 µM | – | – | – | – | –
11 | COc1cc(C(=O)c2cc3cc(NC(=O)CI)ccc3o2)cc(OC)c1OC | 0.6 µM | 2.9 µM | 255 | 39.48% | 53.52% | 7% | inhibition [11]: 19%
12 | COc1cc(C(=O)c2sc3c(C)cccc3c2NC(=O)CI)cc(OC)c1OC | 0.4 µM | 2.8 µM | – | – | – | – | Activity (K562 [12]): 2.99%; Flu intensity [13]: 45.2; IC50 (Tubulin): 1.1 µM; inhibition (Bos taurus): 65%; Activity (K562 [14]): 79.88%; Activity (K562 [15]): 17.13%
